Active and inactive are the calls of the source. The rule behind the calls is not given here.
What was measured:
[1] = Half life in rat plasma at 5 uM by LC-MS/MS analysis; type: ADME, cell-free
In short: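 Compound at 5 µM final in rat plasma, shaken at 37 °C and sampled at 0, 30, 60, 120 and 240 min. Reaction stopped with three volumes of ice-cold acetonitrile and protein spun out. Supernatant analysed by LC-MS/MS on a C18 column with formic acid/water–ACN mobile phase. Percent parent remaining taken from peak areas; n = 3.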

Anoctamin-1 = molecular target: T1, Anoctamin-1 (Homo sapiens, UniProt Q5XXA6); assay: Inhibition of YFP-fused ANO1 (unknown origin) expressed in FRT cells after 20 mins by fluorescence quenching method; type: cell-based
T1 sequence (Q5XXA6 whole entry): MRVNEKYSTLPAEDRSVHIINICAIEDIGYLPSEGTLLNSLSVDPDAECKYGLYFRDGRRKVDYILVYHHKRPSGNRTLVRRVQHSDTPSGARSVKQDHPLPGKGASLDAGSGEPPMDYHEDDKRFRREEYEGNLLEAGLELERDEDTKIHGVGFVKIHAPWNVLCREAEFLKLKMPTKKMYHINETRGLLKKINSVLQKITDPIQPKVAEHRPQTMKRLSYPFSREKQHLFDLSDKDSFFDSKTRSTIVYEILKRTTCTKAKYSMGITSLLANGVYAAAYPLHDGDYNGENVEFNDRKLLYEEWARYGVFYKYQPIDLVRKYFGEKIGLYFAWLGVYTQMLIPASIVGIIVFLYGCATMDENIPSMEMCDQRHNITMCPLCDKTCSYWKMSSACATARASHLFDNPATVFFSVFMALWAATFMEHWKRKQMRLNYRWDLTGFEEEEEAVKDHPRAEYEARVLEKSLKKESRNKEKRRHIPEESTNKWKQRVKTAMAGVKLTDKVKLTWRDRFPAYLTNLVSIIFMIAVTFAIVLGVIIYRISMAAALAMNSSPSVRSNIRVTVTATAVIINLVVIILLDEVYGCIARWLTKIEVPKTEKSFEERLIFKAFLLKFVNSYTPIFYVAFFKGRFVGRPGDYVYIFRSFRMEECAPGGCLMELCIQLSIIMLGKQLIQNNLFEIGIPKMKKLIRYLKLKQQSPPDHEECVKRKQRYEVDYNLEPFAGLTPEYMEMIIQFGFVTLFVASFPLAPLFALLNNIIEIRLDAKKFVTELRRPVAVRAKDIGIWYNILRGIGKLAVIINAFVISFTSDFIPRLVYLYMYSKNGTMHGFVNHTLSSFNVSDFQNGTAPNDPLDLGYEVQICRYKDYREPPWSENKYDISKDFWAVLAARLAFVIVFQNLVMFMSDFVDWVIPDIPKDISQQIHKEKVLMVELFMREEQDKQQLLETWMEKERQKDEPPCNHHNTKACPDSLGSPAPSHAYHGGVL

Anoctamin-2 = molecular target: T2, Anoctamin-2 (Homo sapiens, UniProt Q9NQ90); assay: Inhibition of YFP-fused ANO2 (unknown origin) expressed in FRT cells after 20 mins by fluorescence quenching method; type: cell-based
T2 sequence (Q9NQ90 whole entry): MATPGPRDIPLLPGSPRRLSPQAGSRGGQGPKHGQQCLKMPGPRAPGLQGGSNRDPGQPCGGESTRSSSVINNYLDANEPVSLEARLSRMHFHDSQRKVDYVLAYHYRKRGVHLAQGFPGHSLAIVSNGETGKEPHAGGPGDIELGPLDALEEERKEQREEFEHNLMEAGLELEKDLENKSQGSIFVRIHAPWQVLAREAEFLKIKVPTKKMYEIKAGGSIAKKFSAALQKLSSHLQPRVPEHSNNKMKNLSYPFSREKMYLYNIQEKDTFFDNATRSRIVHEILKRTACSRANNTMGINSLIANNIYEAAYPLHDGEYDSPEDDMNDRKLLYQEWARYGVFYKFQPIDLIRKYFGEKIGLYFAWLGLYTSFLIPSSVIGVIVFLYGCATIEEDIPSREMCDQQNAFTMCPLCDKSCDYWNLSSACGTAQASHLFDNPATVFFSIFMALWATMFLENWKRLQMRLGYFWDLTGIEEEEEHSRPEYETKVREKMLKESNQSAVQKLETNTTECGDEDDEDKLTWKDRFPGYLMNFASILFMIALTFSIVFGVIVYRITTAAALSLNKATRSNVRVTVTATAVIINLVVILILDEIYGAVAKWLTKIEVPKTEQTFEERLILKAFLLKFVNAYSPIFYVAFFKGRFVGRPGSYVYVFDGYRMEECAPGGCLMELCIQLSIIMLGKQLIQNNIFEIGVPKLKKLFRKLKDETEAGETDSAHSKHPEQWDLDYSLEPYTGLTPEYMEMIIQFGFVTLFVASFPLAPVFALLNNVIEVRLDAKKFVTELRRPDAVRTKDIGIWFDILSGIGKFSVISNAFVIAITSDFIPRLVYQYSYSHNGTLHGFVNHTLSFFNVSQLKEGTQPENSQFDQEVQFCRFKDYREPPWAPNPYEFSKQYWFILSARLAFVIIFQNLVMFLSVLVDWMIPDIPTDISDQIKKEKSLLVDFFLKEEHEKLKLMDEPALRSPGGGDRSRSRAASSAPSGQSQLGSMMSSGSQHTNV

ANO2 (Anoctamin-2) = molecular target: T3, ANO2 (Anoctamin-2) (Homo sapiens, UniProt Q9NQ90); assay: Inhibition of YFP-fused ANO2 (unknown origin) expressed in FRT cells after 20 mins by fluorescence quenching method relative to untreated control; type: cell-based; parameters: concentration or dose not given beside the values; conditions: FRT cells expressing YFP-fused ANO2
T3 sequence (Q9NQ90 whole entry): T2 sequence (Q9NQ90 whole entry)
In short: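 FRT cells stably co-expressing YFP-H148Q/I152L/F46L and ANO1 or ANO2, seeded 2×10^4 per well and grown 48 h. After PBS washes, compound given for 20 min. At 2 s, 70 mM I⁻ solution containing 200 µM ATP added; fluorescence read every 0.4 s for 6 s. Inhibition taken from initial slope of quenching; mean ± S.E., n = 3.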

[2] = molecular target: CFTR (cystic fibrosis transmembrane conductance regulator) (Homo sapiens, UniProt P13569); assay: Inhibition of wild type human CFTR expressed in FRT cells assessed as reduction in forskolin-induced chloride current at 10 uM after 20 mins by electrophysiological assay; type: cell-based; conditions: FRT cells expressing wild type human CFTR
Sequence of CFTR (cystic fibrosis transmembrane conductance regulator) (P13569 whole entry): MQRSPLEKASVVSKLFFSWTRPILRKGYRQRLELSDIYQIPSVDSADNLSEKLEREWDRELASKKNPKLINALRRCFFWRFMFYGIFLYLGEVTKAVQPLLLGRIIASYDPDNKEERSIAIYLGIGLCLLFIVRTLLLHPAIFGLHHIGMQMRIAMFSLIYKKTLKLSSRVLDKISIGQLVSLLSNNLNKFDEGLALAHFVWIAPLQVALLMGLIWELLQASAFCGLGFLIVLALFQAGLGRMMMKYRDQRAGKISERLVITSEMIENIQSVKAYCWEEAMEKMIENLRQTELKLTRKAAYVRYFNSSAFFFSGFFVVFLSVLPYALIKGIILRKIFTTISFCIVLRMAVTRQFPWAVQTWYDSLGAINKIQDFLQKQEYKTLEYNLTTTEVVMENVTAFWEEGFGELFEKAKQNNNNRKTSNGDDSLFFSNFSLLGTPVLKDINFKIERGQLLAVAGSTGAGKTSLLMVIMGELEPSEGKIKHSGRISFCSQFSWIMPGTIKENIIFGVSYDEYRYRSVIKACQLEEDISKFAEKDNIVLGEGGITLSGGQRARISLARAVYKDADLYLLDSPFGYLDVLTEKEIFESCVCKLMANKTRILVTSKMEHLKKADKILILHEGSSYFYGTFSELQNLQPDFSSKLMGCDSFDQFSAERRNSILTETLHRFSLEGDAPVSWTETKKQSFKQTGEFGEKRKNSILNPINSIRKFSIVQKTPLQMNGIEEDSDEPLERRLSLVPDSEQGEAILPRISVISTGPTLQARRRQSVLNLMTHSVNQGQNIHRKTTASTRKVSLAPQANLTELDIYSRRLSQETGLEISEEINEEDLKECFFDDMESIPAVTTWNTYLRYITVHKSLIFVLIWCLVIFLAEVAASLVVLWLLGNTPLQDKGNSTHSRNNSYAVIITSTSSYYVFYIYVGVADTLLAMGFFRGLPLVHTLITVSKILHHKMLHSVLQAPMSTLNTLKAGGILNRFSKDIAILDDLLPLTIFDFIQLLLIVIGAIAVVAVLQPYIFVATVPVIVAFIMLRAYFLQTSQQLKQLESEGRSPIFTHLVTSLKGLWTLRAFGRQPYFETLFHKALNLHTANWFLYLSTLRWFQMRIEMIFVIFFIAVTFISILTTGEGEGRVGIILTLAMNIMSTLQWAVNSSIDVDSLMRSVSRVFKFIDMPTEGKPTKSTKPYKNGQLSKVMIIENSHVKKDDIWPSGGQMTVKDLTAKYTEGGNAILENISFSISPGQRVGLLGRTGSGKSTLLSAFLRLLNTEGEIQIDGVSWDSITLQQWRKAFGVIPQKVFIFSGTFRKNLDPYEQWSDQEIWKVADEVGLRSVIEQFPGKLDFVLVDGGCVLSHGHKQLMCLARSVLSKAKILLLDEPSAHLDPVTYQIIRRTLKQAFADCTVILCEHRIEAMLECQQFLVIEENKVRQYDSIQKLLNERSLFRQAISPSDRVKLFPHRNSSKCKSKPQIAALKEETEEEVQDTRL
In short: (§1)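 Ussing chamber, FRT monolayers expressing ANO1, ANO2 or human WT-CFTR. Basolateral side permeabilised with amphotericin B (250 µg/mL) in HCO3⁻-buffered solution, pH 7.4; apical side half-Cl⁻ (65 mM NaCl replaced by gluconate). Run at 37 °C under 95% O2/5% CO2. Compound applied apically for 20 min, then ANO1/2 activated with 100 µM ATP or CFTR with 20 µM forskolin. Apical current recorded; n = 3–6.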

PC-3 [3] = assay: Cytotoxicity against human PC3 cells assessed as reduction in cell viability at 10 uM after 48 hrs by MTS assay; type: functional, cell-based
In short: (§2)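 PC3, MCF7 and BxPC3 cells grown in RPMI1640 with 10% FBS, plated and held 24 h in 2% FBS medium. At about 20% confluency, compound added at 0.01–30 µM for 48 h, with medium and compound replaced every 24 h. MTS reagent applied for 1 h and formazan absorbance read at 490 nm; mean ± S.E., n = 3.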

MCF7 [4] = assay: Cytotoxicity against human MCF7 cells assessed as reduction in cell viability at 10 uM after 48 hrs by MTS assay; type: functional, cell-based; in short: as §2
BXPC-3 [5] = assay: Cytotoxicity against human BxPC3 cells assessed as reduction in cell viability at 10 uM after 48 hrs by MTS assay; type: functional, cell-based; in short: as §2
[6] = molecular target: T4, Anoctamin-1 (Homo sapiens) (UniProt Q5XXA6); assay: Inhibition of ANO1 (unknown origin) expressed in FRT cells assessed as reduction in ATP-induced chloride current after 20 mins by electrophysiological assay; type: cell-based
T4 sequence (whole entry): T1 sequence (Q5XXA6 whole entry)

[7] = molecular target: Cystic fibrosis transmembrane conductance regulator (Homo sapiens, UniProt P13569); assay: Inhibition of wild type human CFTR expressed in FRT cells assessed as reduction in forskolin-induced chloride current at 30 to 100 uM after 20 mins by electrophysiological assay; type: cell-based; in short: as §1
Sequence of Cystic fibrosis transmembrane conductance regulator (P13569 whole entry): as above

Homo sapiens [8] = species on record: Homo sapiens; assay: Selectivity for ANO1 (unknown origin) over ANO2 (unknown origin)
Homo sapiens [9] = species on record: Homo sapiens; assay: Selectivity for ANO1 (unknown origin) over wild type human CFTR
PC-3 [10] = assay: Cytotoxicity against human PC3 cells assessed as reduction in cell viability after 48 hrs by MTS assay; type: functional, cell-based; in short: as §2
MCF7 [11] = assay: Cytotoxicity against human MCF7 cells assessed as reduction in cell viability after 48 hrs by MTS assay; type: functional, cell-based; in short: as §2
BXPC-3 [12] = assay: Cytotoxicity against human BxPC3 cells assessed as reduction in cell viability after 48 hrs by MTS assay; type: functional, cell-based; in short: as §2
PC-3 [13] = assay: Inhibition of ANO1 protein expression level in human PC3 cells at 3 to 10 uM after 24 hrs by Western blot analysis; type: functional, cell-based
In short: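 PC3 cells exposed to compound for 24 h and lysed in NP-40/deoxycholate buffer with protease and phosphatase inhibitors. Lysate cleared at 15000 g, resolved on 4–12% Tris-glycine gel and transferred to PVDF. Blocked in 4% milk/TBST, probed with anti-ANO1 (1:500) then anti-rabbit secondary (1:2000), and detected by ECL.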

IC50 (Anoctamin-1; read-out: IC50) | IC50 (Anoctamin-2) | inhibition at 20 min (ANO2 (Anoctamin-2)) | IC50 (Anoctamin-2; read-out: IC50) | SMILES | further results
– | – | – | – | COc1ccccc1/C=N/NC(=O)COc1ccc(Cl)cc1C | half-life at 5 µM [1]: 0.533 h
> 100 µM | Not Active | < 20% | – | COc1cccc(/C=N/NC(=O)COc2ccc(Cl)cc2C)c1 | –
> 100 µM | Not Active | < 20% | – | Cc1cc(Cl)ccc1OCc1nnc(-c2cccc(OC(F)(F)F)c2)o1 | –
– | Not Active | < 20% | – | Cc1cc(Cl)ccc1OCC(=O)N/N=C/c1ccco1 | –
> 100 µM | Not Active | < 20% | – | Cc1cc(Cl)ccc1OCc1nnc(-c2ccccn2)o1 | –
> 100 µM | – | – | > 100 µM | Cc1cc(Cl)ccc1OC(F)(F)C(=O)N/N=C/c1ccccc1OC(F)(F)F | –
– | – | – | > 100 µM | Cc1cc(Cl)ccc1OCc1nnc(-c2ccccc2F)o1 | –
– | – | – | > 100 µM | Cc1cc(Cl)ccc1OCc1nnc(-c2ccco2)o1 | –
– | Not Active | < 20% | – | Cc1cc(Cl)ccc1OCC(=O)N/N=C/c1ccccc1C(F)(F)F | –
> 100 µM | – | – | > 100 µM | Cc1cc(Cl)ccc1OCc1nnc(-c2ccccc2C(F)(F)F)o1 | –
– | – | – | > 100 µM | C/C(=N\NC(=O)COc1ccc(Cl)cc1C)c1ccccc1OC(F)(F)F | –
– | – | – | > 100 µM | COc1ccccc1CNNC(=O)COc1ccc(Cl)cc1C | –
> 100 µM | – | – | > 100 µM | Cc1cc(Cl)ccc1OCc1nnc(-c2cccc(F)c2)o1 | –
– | – | – | – | O=C(O)c1ccc(/C=C2/SC(=S)N(c3cccc(C(F)(F)F)c3)C2=O)cc1 | inhibition at 20 min, 10 µM [2]: 100%
> 100 µM | Not Active | < 20% | – | Cc1cc(Cl)ccc1OCC(=O)N/N=C/c1cccc(OC(F)(F)F)c1 | Activity (PC-3 [3]): inactive; Activity (MCF7 [4]): inactive; Activity (BXPC-3 [5]): inactive
> 100 µM | Not Active | < 20% | – | Cc1cc(Cl)ccc1OCc1nnc(-c2ccccc2OC(F)(F)F)o1 | –
> 100 µM | – | – | > 100 µM | COc1cccc(-c2nnc(COc3ccc(Cl)cc3C)o2)c1 | –
0.89 µM | Not Active | < 20% | – | Cc1cc(Cl)ccc1OCC(=O)N/N=C/c1ccccc1F | –
– | – | – | > 100 µM | Cc1cc(Cl)ccc1OCC(=O)N/N=C/c1ccccn1 | –
> 100 µM | Not Active | < 20% | – | Cc1cc(Cl)ccc1OCC(=O)N/N=C/c1cccc(F)c1 | –
> 100 µM | Not Active | – | – | Cc1cc(Cl)ccc1OC(C)C(=O)N/N=C/c1ccccc1OC(F)(F)F (configuration not stated) | –
> 100 µM | – | – | > 100 µM | COc1ccccc1-c1nnc(-c2cc3cc(Cl)ccc3o2)o1 | –
– | Not Active | < 20% | – | Cc1cc(Cl)ccc1OCC(=O)N/N=C/c1ccccc1OC(F)(F)F | inhibition [6]: Dose-dependent effect; inhibition (INH) [7]: Not Active; Selectivity ratio (Homo sapiens [8]): > 1000; Selectivity ratio (Homo sapiens [9]): > 1000; Activity (PC-3 [10]): Dose-dependent effect; Activity (MCF7 [11]): Dose-dependent effect; Activity (BXPC-3 [12]): Dose-dependent effect; inhibition (PC-3 [13]): Active; half-life at 5 µM [1]: 1.73 h
> 100 µM | – | – | > 100 µM | COc1ccccc1/C=N/NC(=O)c1cc2cc(Cl)ccc2o1 | –
– | – | – | > 100 µM | Cc1cc(Cl)ccc1OC(C)(C)C(=O)N/N=C/c1ccccc1OC(F)(F)F | IC50 (Anoctamin-1): Not Active
